The values that follow come from ChEMBL document CHEMBL1137338, “Effects of substitution on 9-(3-bromo-4-fluorophenyl)-5,9-dihydro-3H,4H-2,6-dioxa-4- azacyclopenta[b]naphthalene-1,8-dione, a dihydropyridine ATP-sensitive potassium channel opener” (J Med Chem, 2006).

For assay [1], the system named is Rattus norvegicus. The experiment in a line: Activity against volume-induced reflex neurogenic bladder contraction in urethral ligated rat measured as reduction in AUC at 0.3 umol/kg, iv. In kind it is functional, Urinary bladder. Further details: scale not given: the % may be the effect or the level left.
Assay [2] concerns Rattus norvegicus. The experiment in a line: Activity against spontaneous myogenic bladder contraction in partial outlet obstructed rat measured as reduction in AUC at 0.03 umol/kg, iv. In kind it is functional. Further details: scale not given: the % may be the effect or the level left.
Assay [3] concerns Rattus norvegicus. The experiment in a line: Activity against volume-induced reflex neurogenic bladder contraction in urethral ligated rat measured as reduction in AUC at 3 umol/kg, iv. Further details: scale not given: the % may be the effect or the level left. The class given is functional, Urinary bladder.
In assay [4] the target is T1, Sulfonylurea receptor 2, Kir6.2 (Homo sapiens, UniProt O60706+Q14654). The experiment in a line: Activity against pig bladder KATP channel opening assessed as ability to relax field-stimulated pig detrusor. In kind it is functional, Sus scrofa. The note with it: target entry is the homologue from another species.
In assay [5] the test system is Rattus norvegicus. The experiment in a line: Activity against volume-induced reflex neurogenic bladder contraction in urethral ligated rat measured as reduction in MAP at 3 umol/kg, iv. In kind it is functional, Urinary bladder. Further details: scale not given: the % may be the effect or the level left.
The subject of assay [6] is Rattus norvegicus. The experiment in a line: Activity against spontaneous myogenic bladder contraction in partial outlet obstructed rat measured as reduction in MAP at 0.3 umol/kg, iv. The class given is functional. Further details: scale not given: the % may be the effect or the level left.
The target of assay [7] is T1, Sulfonylurea receptor 2, Kir6.2. The experiment in a line: Ability to open human urinary bladder Kir6.2 channel containing SUR2B in Ltk cells by FLIPR assay. The class given is functional, cell-based. Summed up: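 Ltk- cells stably transfected with the Kir6.2/SUR2B exon 17- splice variant. Membrane potential was followed with DiBAC dye in a 96-well cell-based kinetic fluorescence (FLIPR) assay. The highest concentration tested was 10 µM. Each compound's maximal fluorescence response was expressed as % of the response to the reference opener.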

For assay [8] the target is unchanged. The experiment in a line: Activity against pig bladder KATP channel opening assessed as ability to relax spontaneous bladder contraction. The class given is functional, Sus scrofa. The note with it: target entry is the homologue from another species. In short, it runs like this: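 Spontaneously contracting detrusor strips were taken from near the trigonal region of Landrace pig bladder. Increasing concentrations of test agent were applied, and the reduction in area under the curve (AUC) of the spontaneous contractions was measured.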

The test system of assay [9] is Rattus norvegicus. The experiment in a line: Activity against volume-induced reflex neurogenic bladder contraction in urethral ligated rat measured as reduction in MAP at 0.3 umol/kg, iv. In kind it is functional, Urinary bladder. Also on record: scale not given: the % may be the effect or the level left.
For assay [10], the system named is Rattus norvegicus. The experiment in a line: Activity against spontaneous myogenic bladder contraction in partial outlet obstructed rat measured as reduction in MAP at 0.03 umol/kg, iv. The class given is functional. Further details: scale not given: the % may be the effect or the level left.
Assay [11] has as its system Rattus norvegicus. The experiment in a line: Activity against spontaneous myogenic bladder contraction in partial outlet obstructed rat measured as reduction in MAP at 1 umol/kg, iv. Also on record: scale not given: the % may be the effect or the level left. In kind it is functional.
Assay [12] deals with Rattus norvegicus. The experiment in a line: Activity against spontaneous myogenic bladder contraction in partial outlet obstructed rat measured as reduction in AUC at 0.1 umol/kg, iv. The class given is functional. Further details: scale not given: the % may be the effect or the level left.
Assay [13] deals with Rattus norvegicus. The experiment in a line: Activity against volume-induced reflex neurogenic bladder contraction in urethral ligated rat measured as reduction in AUC at 1 umol/kg, iv. The class given is functional, Urinary bladder. Further details: scale not given: the % may be the effect or the level left.
The subject of assay [14] is Rattus norvegicus. The experiment in a line: Activity against volume-induced reflex neurogenic bladder contraction in urethral ligated rat measured as reduction in MAP at 1 umol/kg, iv. In kind it is functional, Urinary bladder. Also on record: scale not given: the % may be the effect or the level left.
The test system of assay [15] is Rattus norvegicus. The experiment in a line: Activity against spontaneous myogenic bladder contraction in partial outlet obstructed rat measured as reduction in AUC at 0.3 umol/kg, iv. The class given is functional. Also on record: scale not given: the % may be the effect or the level left.
Assay [16] has as its system Rattus norvegicus. The experiment in a line: Activity against spontaneous myogenic bladder contraction in partial outlet obstructed rat measured as reduction in MAP at 0.1 umol/kg, iv. Further details: scale not given: the % may be the effect or the level left. In kind it is functional.
For assay [17], the system named is Rattus norvegicus. The experiment in a line: Activity against spontaneous myogenic bladder contraction in partial outlet obstructed rat measured as reduction in AUC at 1 umol/kg, iv. Further details: scale not given: the % may be the effect or the level left. In kind it is functional.

T1 sequence (Q14654 whole entry): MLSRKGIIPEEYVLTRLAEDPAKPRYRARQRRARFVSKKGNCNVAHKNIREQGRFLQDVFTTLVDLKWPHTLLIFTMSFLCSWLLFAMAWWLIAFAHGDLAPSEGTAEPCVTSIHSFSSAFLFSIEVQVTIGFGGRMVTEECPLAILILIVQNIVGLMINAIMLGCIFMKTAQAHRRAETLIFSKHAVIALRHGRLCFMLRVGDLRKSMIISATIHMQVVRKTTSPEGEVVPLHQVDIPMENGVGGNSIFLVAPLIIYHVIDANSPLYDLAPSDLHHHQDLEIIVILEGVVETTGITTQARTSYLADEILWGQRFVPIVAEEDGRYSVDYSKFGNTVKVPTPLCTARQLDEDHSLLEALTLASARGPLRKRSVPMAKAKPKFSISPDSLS
T1 sequence (O60706 whole entry): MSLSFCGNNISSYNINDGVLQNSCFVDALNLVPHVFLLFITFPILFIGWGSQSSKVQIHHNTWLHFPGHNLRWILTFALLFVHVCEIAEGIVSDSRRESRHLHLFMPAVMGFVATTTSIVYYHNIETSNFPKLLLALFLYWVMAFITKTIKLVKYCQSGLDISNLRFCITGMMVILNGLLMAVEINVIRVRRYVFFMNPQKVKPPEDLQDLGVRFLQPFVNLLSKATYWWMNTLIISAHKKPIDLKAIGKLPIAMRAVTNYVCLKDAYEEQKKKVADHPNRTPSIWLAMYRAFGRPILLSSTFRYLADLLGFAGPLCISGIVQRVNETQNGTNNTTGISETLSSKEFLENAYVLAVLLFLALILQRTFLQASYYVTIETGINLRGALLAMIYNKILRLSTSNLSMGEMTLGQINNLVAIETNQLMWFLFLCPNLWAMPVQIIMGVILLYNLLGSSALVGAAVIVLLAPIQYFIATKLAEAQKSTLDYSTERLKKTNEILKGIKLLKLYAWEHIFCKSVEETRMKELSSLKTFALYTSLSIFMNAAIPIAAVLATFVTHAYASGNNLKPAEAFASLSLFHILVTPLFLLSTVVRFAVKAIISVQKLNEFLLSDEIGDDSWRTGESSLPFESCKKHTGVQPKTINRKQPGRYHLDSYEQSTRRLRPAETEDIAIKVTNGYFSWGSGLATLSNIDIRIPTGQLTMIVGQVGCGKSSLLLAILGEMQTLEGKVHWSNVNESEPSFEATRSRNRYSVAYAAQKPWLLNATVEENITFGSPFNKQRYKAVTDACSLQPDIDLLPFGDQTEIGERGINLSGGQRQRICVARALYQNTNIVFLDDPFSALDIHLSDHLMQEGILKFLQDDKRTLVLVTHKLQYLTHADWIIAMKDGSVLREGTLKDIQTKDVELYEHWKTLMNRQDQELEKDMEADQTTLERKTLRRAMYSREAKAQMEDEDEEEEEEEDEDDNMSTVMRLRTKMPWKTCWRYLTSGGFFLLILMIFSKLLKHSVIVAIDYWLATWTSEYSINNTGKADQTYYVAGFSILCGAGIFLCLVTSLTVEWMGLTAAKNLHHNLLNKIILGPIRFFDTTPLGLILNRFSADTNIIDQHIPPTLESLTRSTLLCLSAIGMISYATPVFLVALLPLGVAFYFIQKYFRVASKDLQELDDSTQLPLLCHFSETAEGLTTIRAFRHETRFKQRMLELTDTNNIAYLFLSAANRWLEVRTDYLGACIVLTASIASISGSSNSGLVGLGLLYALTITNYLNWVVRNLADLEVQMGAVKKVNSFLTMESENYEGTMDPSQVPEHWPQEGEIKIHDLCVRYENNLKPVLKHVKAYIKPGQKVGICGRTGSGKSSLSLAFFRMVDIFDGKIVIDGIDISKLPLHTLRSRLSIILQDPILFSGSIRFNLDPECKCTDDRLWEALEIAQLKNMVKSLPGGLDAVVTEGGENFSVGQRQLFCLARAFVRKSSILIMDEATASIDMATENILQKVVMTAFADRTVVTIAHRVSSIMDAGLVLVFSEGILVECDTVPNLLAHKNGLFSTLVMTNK

What is called EC50 is the concentration that produces a half-maximal response. With `CCC[C@H]1OC(O)=C2C1=NC1=C(C(=O)COC1)[C@H]2c1ccc(F)c(Br)c1` (stereo in doubt; 23b), the Activity in the assay with Rattus norvegicus [1] is listed as 16%; in the assay with Rattus norvegicus [2], 4.2%; in the assay on Rattus norvegicus [3], 37.4%; in the assay on Rattus norvegicus [5], 49.7%; in the assay with Rattus norvegicus [6] it was 23.6%; with Rattus norvegicus [9] it was 22.6%. Further, the Activity with Rattus norvegicus [10] is on record as 5.1%; in the assay on Rattus norvegicus [11], 40.7%; in the assay on Rattus norvegicus [12] it was 19.1%; with Rattus norvegicus [13], 31.9%; in the assay with Rattus norvegicus [14] it was 43.8%; with Rattus norvegicus [15] it was 46.7%. Also, the Activity worked out at 9.6% in the assay on Rattus norvegicus [16] and 93.1% in the assay on Rattus norvegicus [17]. For the same molecule, the figures for the half-maximal effective concentration (EC50) in [4], in assay [7] and in assay [8] were 513 nM, 27.5 nM and 28.8 nM, respectively.
